A short description of this data set: Toxicity liver stage against HepG2, at 10uM. As to conditions: human, HepG2-A16-CD81EGFP cells; read-out: INHIBITION
The format is cell-based. Also on record: test concentration 10 uM, cell line HepG2-A16-CD81EGFP. Put shortly:
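Uninfected HepG2-A16-CD81EGFP cells, 3 × 10^3 per well, 1536-well, plated on prespotted compound at 10 μM final, parasite-free screening media added to match infected plates; puromycin 10 μM positive, DMSO 0.5% negative; run in parallel with 48 h PbLuc assay at 37 °C, 5% CO2; viability by CellTiter-Glo luminescence, normalized to controls.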

On to `Cc1cc(-c2cnc(N(C)C)nc2C2CCCCN2C(=O)C2CC2)on1` (stereo unspecified), for which the cytotoxicity at 10 µM amounted to 0.095%.

In the case of `Cc1nnc(C(C)Nc2cccc(COCCc3ccccc3)c2)o1` (stereo unspecified), the cytotoxicity at 10 µM was -3.51%.

As to `O=C(C1CC1)N1CCCCCC1C1CCN(c2ncccn2)CC1` (stereo unspecified), the cytotoxicity at 10 µM was -9.56%.

For `Cc1nn(C)c2c(NC3CCCC3)nc(C3CC3)nc12`, the cytotoxicity at 10 µM is -0.801%.

`Cc1nc(C2CCCN(C(=O)Cn3ccccc3=O)C2)no1` (stereo unspecified): the cytotoxicity at 10 µM is -9.37%.

With `O=C1C(NCc2nnc3n2CCCC3)CCCN1c1cccc(F)c1` (stereo unspecified), the cytotoxicity at 10 µM is -9.68%.

With `CN(C)C(CNC(=O)c1[nH]nc(C2CC2)c1Br)C1CC1` (stereo unspecified), the cytotoxicity at 10 µM was -4.14%.

As to `Cc1nn(C)c(C)c1CCC(=O)N(C)Cc1ccc2nsnc2c1`, the cytotoxicity at 10 µM was -1.62%.

Regarding `CCOc1ncccc1NC(=O)NC1CCCN(S(C)(=O)=O)C1` (stereo unspecified), the cytotoxicity at 10 µM is -3.62%.

`CCS(=O)(=O)NCC1Cn2nnc(-c3cccc(C)c3)c2CO1` (stereo unspecified): the cytotoxicity at 10 µM was -120%.

Consider `CN(Cc1ccc2c(c1)OCCO2)Cn1nc(C(C)(C)C)ccc1=O`, for which the cytotoxicity at 10 µM was -12.4%.

Turning to `CN(CCNS(C)(=O)=O)CC(c1cccs1)N1CCOCC1` (stereo unspecified), the cytotoxicity at 10 µM was -3.43%.

As for `O=C1CC2(CCN(Cc3cccs3)C2)CN1c1cccc(F)c1` (stereo unspecified), the cytotoxicity at 10 µM was -148%.

Take `CC(=O)N[C@@H]1CN(C(=O)c2cnc3ccccc3c2)C[C@H]1O`: the cytotoxicity at 10 µM was -12.1%.

Turning to `CCS(=O)(=O)N1C[C@@H](C(=O)NC(C)C)[C@@]2(Cc3ccccc3C(=O)N2)C1`, the cytotoxicity at 10 µM was determined as 1.11%.

Regarding `CC(CNC(=O)NCc1ccco1)CC1(C)OCCO1` (stereo unspecified), the cytotoxicity at 10 µM was -7.25%.

Consider `O=C(CCOc1ccccc1)N1CCCC(c2ncc[nH]2)C1` (stereo unspecified), for which the cytotoxicity at 10 µM is -2.68%.

Turning to `O=c1ccc(-n2ccnc2)nn1CCNS(=O)(=O)c1ccccc1Cl`, the cytotoxicity at 10 µM was -0.947%.

Take `CCCN1CCCC2(CCN(c3nc(C)nc4ccsc34)C2)C1=O` (stereo unspecified): the cytotoxicity at 10 µM is 17.4%.

As to `CN1C(=N)NC(=O)/C1=C/c1ccc(-c2ccc(Br)cc2)o1`, the cytotoxicity at 10 µM was determined as 5.39%.

As to `CCc1nc2n(n1)CC(Nc1ccnc(-c3ccccc3)n1)CC2` (stereo unspecified), the cytotoxicity at 10 µM was -11.7%.

Turning to `CN1CCNC(=O)C1CC(=O)NCCc1cnn(-c2ccccc2)c1` (stereo unspecified), the cytotoxicity at 10 µM was determined as 2.53%.

For the compound `CC(C)CC1SCC(=O)Nc2c1cnn2-c1ccccc1F` (stereo unspecified), the cytotoxicity at 10 µM was -8.62%.

Regarding `Cc1cc(NC(=O)CCc2ccsc2)n(C)n1`, the cytotoxicity at 10 µM turned out to be 17.8%.

In the case of `CC(C)[C@H]1COC(=O)N1Cc1noc(-c2ccccc2)n1`, the cytotoxicity at 10 µM worked out at 5.01%.

As for `COc1ccccc1CC(C)CC(=O)N(C)Cc1cc(C)on1` (stereo unspecified), the cytotoxicity at 10 µM turned out to be 3.8%.

On to `Cc1cc(O)nc(C2CCCNC2)n1` (stereo unspecified), for which the cytotoxicity at 10 µM was -9.14%.

As for `COc1cc(C)c(CN2CCC3(CC2)C(C(=O)O)CC(=O)N3C)cc1C` (stereo unspecified), the cytotoxicity at 10 µM was -8.58%.

For the compound `CCn1c(C)nnc1SCCNc1nc(C)nc2ncccc12`, the cytotoxicity at 10 µM came to 0.194%.

On to `CCCc1cc(NC(=O)c2cc(N3CCNC3=O)c(F)cc2F)n[nH]1`, for which the cytotoxicity at 10 µM was 12.3%.

For `CCc1cccc(N2CCC(NC(=O)C3CCC3)CC2)c1`, the cytotoxicity at 10 µM came out at 3.6%.

With `CC(C#N)CSc1ccccc1NCC(=O)NC(C1CC1)C1CC1` (stereo unspecified), the cytotoxicity at 10 µM worked out at 14.5%.

As to `CNC(=O)c1cc(OC)c(OC)cc1N(C)S(C)(=O)=O`, the cytotoxicity at 10 µM was -5.58%.

Regarding `Cc1nc(N2CCCC2)nc2c1CCN(C(=O)C1CCC1)CC2`, the cytotoxicity at 10 µM worked out at 3.39%.

In the case of `COCc1cccc(C(=O)N2CCCCC2c2nccs2)c1` (stereo unspecified), the cytotoxicity at 10 µM is -2.06%.

As to `CCC(=O)N1CCC(Cc2cnc(Nc3cnccn3)cn2)CC1`, the cytotoxicity at 10 µM is -2.19%.

Turning to `Cc1ccc(CNCc2nccn2C)c(OC(C)(C)C)c1`, the cytotoxicity at 10 µM was -2.58%.

Take `CC(=O)N1[C@H](Cn2cncn2)C[C@@H]2CN(C(=O)NC3CC3)CC[C@@H]21`: the cytotoxicity at 10 µM is -5.16%.

`COc1ccccc1N1CCN(C(=O)CCn2ccc(C)n2)CC1`: the cytotoxicity at 10 µM is -3.24%.

As for `Cn1cccc1C(=O)N1CCC2(CCCN2Cc2ccccc2)CC1`, the cytotoxicity at 10 µM came to 0.929%.

As for `CCOc1ncccc1C(=O)NCC(O)c1ccc(F)c(F)c1` (stereo unspecified), the cytotoxicity at 10 µM was found to be 9.45%.

Regarding `COCCc1nnc(NC(=O)CCCc2ccccc2)o1`, the cytotoxicity at 10 µM was -4.34%.

Turning to `Cc1nc2ccccc2c(=O)n1CCC(=O)N1CCCCCC1`, the cytotoxicity at 10 µM was -6.57%.

Take `Cc1c[nH]nc1C1CCCN(c2cnccn2)C1` (stereo unspecified): the cytotoxicity at 10 µM worked out at 8.75%.

For `c1cc(COC[C@H]2CCC[C@]23CNCCO3)ccn1`, the cytotoxicity at 10 µM is -99.1%.

`Cc1cc(CNc2ccnn2C)ccc1-n1cncn1`: the cytotoxicity at 10 µM is -43.2%.

Consider `COc1cc(Cl)ccc1CNC(=O)N1CCC(n2cncn2)CC1`, for which the cytotoxicity at 10 µM was -0.861%.

Turning to `CCC1(CC)Cc2ccccc2-c2nc(NCCCO)[nH]c(=O)c21`, the cytotoxicity at 10 µM was found to be 10.2%.

As to `CCC(NC(=O)c1c(C(=O)O)cnn1C)c1ccc(C)cc1C` (stereo unspecified), the cytotoxicity at 10 µM is -7.58%.

As to `Cc1cnn(CC2CCCCN2CC(=O)N(C)Cc2ccc(C)o2)c1` (stereo unspecified), the cytotoxicity at 10 µM worked out at 10.6%.

As for `CC(=O)CSc1nnc2n1N=CN(c1cccc(Cl)c1)C2`, the cytotoxicity at 10 µM was found to be 1.05%.

As to `O=C(CCn1cc(Cl)cn1)Nc1nncs1`, the cytotoxicity at 10 µM was -9.61%.

On to `CCc1ncncc1C(=O)N1CCN(Cc2ccsc2)CC1`, for which the cytotoxicity at 10 µM is 0.956%.

For `Cc1noc2ncc(S(=O)(=O)Nc3cc(CC(C)(C)C)[nH]n3)cc12`, the cytotoxicity at 10 µM turned out to be 5.55%.

For the compound `Cn1nnnc1SCC1Cc2ccccc2O1` (stereo unspecified), the cytotoxicity at 10 µM stood at 14.9%.

With `COc1cccc2cc(CNC(=O)N3CCC(C(N)=O)CC3)oc12`, the cytotoxicity at 10 µM is -6.13%.

In the case of `CC(C)(C)C(=O)N1CCN(C(=O)Nc2cnn(CC(F)F)c2)CC1`, the cytotoxicity at 10 µM stood at 9.62%.

Consider `Cc1c(C2NC3(CCCC3)C(=O)N2CC2CC2)cc(C#N)n1C` (stereo unspecified), for which the cytotoxicity at 10 µM is -1.99%.

For the compound `COc1cccc(CN2C[C@@H]3COC[C@]3(CN3CCOCC3)C2)c1`, the cytotoxicity at 10 µM is -80.6%.

Take `Cn1ccnc1SCCNC1CCN(c2nc3ccccc3s2)CC1`: the cytotoxicity at 10 µM amounted to 2.05%.

For the compound `CC(C)NC(=O)NC[C@H]1OC[C@@H](NCc2ccc(F)cc2)[C@@H]1O`, the cytotoxicity at 10 µM is 2.07%.

Regarding `COc1ccc(NC(=O)NCC(O)c2ccc(F)cc2F)c(OC)c1` (stereo unspecified), the cytotoxicity at 10 µM came out at 2.79%.

As to `O=C(NCc1ccccc1)N1Cc2nc(COCC3CC3)oc2C1`, the cytotoxicity at 10 µM was 8.67%.

For the compound `O=C(c1[nH]c2ccc(Cl)cc2c1Cl)N1CCC2(CC1)OCCO2`, the cytotoxicity at 10 µM was found to be 23.5%.

As to `CC(C)c1cc(N(C)Cc2noc(C3CCCC3)n2)n2nccc2n1`, the cytotoxicity at 10 µM was -0.0395%.

As to `COc1cc(NC(=O)c2ccc(CN3CC[C@H](O)C3)cc2)cc(OC)c1`, the cytotoxicity at 10 µM stood at 10.5%.

For `CCSc1nc(N)c(NC(=O)c2ccc(OC)c(OC)c2)c(=O)[nH]1`, the cytotoxicity at 10 µM was -6.24%.

As for `COCCOc1ncccc1C(=O)N1CCCn2ncnc21`, the cytotoxicity at 10 µM is -2.98%.

In the case of `Cc1cc(F)ccc1C(=O)N1CCN(C)C2(CCC(=O)N(C)CC2)C1` (stereo unspecified), the cytotoxicity at 10 µM was determined as 4.78%.

Turning to `c1ccc(Cn2cc(CNC3CCc4ncnn4C3)cn2)cc1` (stereo unspecified), the cytotoxicity at 10 µM was -1.61%.

As to `CCOCc1ncn2c1CN(S(=O)(=O)c1ccc(OC)cc1)CC2`, the cytotoxicity at 10 µM is 0.199%.

Regarding `O=C([C@@H]1COC[C@H]2CN(CC3CC3)C[C@H]21)N1CCC(F)CC1`, the cytotoxicity at 10 µM is 9.29%.

As for `O=C(Cc1ccccn1)N1CCN(C(=O)CC2CCCC2)CC1`, the cytotoxicity at 10 µM was -10.5%.

In the case of `CS(=O)(=O)N1CCn2c(C(=O)N3CCOCC3)cnc2C1`, the cytotoxicity at 10 µM was -4.63%.

For `CN(C)c1ccc(CNC(=O)c2ccc(Cl)cc2F)cc1`, the cytotoxicity at 10 µM was -8.33%.

On to `CCCS(=O)(=O)N1C[C@H](N(C)Cc2ccco2)[C@@H]2OCCC[C@@H]21`, for which the cytotoxicity at 10 µM is -78.4%.

As to `Cc1nc(NC(=O)C(C)S(C)(=O)=O)sc1Cc1ccc(F)cc1` (stereo unspecified), the cytotoxicity at 10 µM stood at 4.52%.

For `CCn1nc(C(=O)N2CCCC(n3cncn3)C2)ccc1=O` (stereo unspecified), the cytotoxicity at 10 µM is -3.3%.

Regarding `CN(C)CCN(Cc1ccccn1)C(=O)Nc1cccc(F)c1`, the cytotoxicity at 10 µM was 8.94%.

As to `c1cnc(N2CCO[C@H]3CN(Cc4csnn4)C[C@H]32)nc1`, the cytotoxicity at 10 µM is -70.7%.

`CCC1CN(CCC(=O)N(C)C)CCN1CCOC` (stereo unspecified): the cytotoxicity at 10 µM was -6.34%.

In the case of `CCNC(=O)[C@@H]1C[C@H](NC(=O)c2cc(CC)n[nH]2)CN1Cc1ccsc1`, the cytotoxicity at 10 µM was -5.92%.

As to `CN1CCC(Nc2cc(Cl)ccc2OCC(F)(F)F)C1=O` (stereo unspecified), the cytotoxicity at 10 µM was -2.71%.

Turning to `O=c1n(CC2CC2)nc(C2CCNCC2)n1Cc1ccccc1`, the cytotoxicity at 10 µM was -4.8%.

With `CCn1ncc2c1NC(=O)C(C#N)C21CCCC1` (stereo unspecified), the cytotoxicity at 10 µM was -0.242%.

On to `O=C(C1CC(F)(F)C1)N1C[C@@H]2CN(CC3CC3)CCO[C@@H]2C1`, for which the cytotoxicity at 10 µM is -0.336%.

For the compound `CC1CCCN(c2ccccc2OCC(=O)N2CCOCC2)C1` (stereo unspecified), the cytotoxicity at 10 µM is -22.3%.

Take `CCNC(=O)C1CCN(c2cc(-c3ccccc3)nc3cc(C)nn23)C1` (stereo unspecified): the cytotoxicity at 10 µM is -2.97%.

With `COCCN(C)CCN1CC2(CCN(C3CCOCC3)CC2)OC1=O`, the cytotoxicity at 10 µM was found to be 4.5%.

For the compound `Cc1cc(Cc2ccc(S(=O)(=O)N3CCSCC3)cc2)c(=O)[nH]n1`, the cytotoxicity at 10 µM was -10%.

`O=C(Cc1ccc(-n2cnnn2)cc1)Nc1nncs1`: the cytotoxicity at 10 µM turned out to be 5.47%.

For the compound `CC(C)NC(=O)[C@@H]1C[C@@H](N)CN1C(=O)CCSCc1ccccc1`, the cytotoxicity at 10 µM is 0.719%.

`CN1CCN(C(=O)C2CCCc3[nH]ncc32)CC1` (stereo unspecified): the cytotoxicity at 10 µM turned out to be 0.247%.

`CNC(=O)[C@H]1CO[C@H]2CCN(c3ncc(F)cn3)C[C@H]2C1`: the cytotoxicity at 10 µM is -0.0253%.

As to `NC(=O)NCC(=O)N1CCC(c2cc(-c3ccccc3Cl)n[nH]2)CC1`, the cytotoxicity at 10 µM is -0.208%.

Turning to `COc1cccc(OCC2CCCN(C(=O)c3cc(C)n[nH]3)C2)c1` (stereo unspecified), the cytotoxicity at 10 µM is -3.42%.
